Laboratory results from ChEMBL document CHEMBL3112482, “Nonclassical antifolates, part 5. Benzodiazepine analogs as a new class of DHFR inhibitors: synthesis, antitumor testing and molecular modeling study” (Eur J Med Chem, 2014).

Tests used:
Type in all cases: functional
[1] = tested on: M14; assay: Growth inhibition of human M14 cells at 10 uM after 48 hrs; conditions: M14, 48 h, read-out: GI
Procedure, shortened: (§1)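 Single-dose primary screen in the NCI 60 human tumour cell line panel, run at the NCI facility. The panel covers nine subpanels: leukaemia, non-small cell lung, colon, CNS, melanoma, ovarian, renal, prostate and breast. Read-out was percent growth of treated cells, shown as a mean graph and reported as percent growth inhibition.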

[2] = tested on: Malme-3M; assay: Growth inhibition of human MALME-3M cells at 10 uM after 48 hrs; conditions: read-out: GI; procedure, shortened: as §1
[3] = tested on: LOX IMVI; assay: Growth inhibition of human LOXIMVI cells at 10 uM after 48 hrs; conditions: read-out: GI; procedure, shortened: as §1
[4] = tested on: U-251; assay: Growth inhibition of human U251 cells at 10 uM after 48 hrs; conditions: U-251, 48 h, read-out: GI
Procedure, shortened: (§2)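 NCI 60-cell-line disease-oriented human tumor panel, single-dose primary screen at 10 µM. Data given as mean-graph percent growth of treated cells, reported as percent growth inhibition (GI %).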

[5] = tested on: SNB-75; assay: Growth inhibition of human SNB75 cells at 10 uM after 48 hrs; conditions: SNB-75, 48 h, read-out: GI; procedure, shortened: as §2
[6] = tested on: SNB-19; assay: Growth inhibition of human SNB19 cells at 10 uM after 48 hrs; conditions: SNB-19, 48 h, read-out: GI; procedure, shortened: as §2
[7] = Growth inhibition of human SF539 cells at 10 uM after 48 hrs; conditions: SF-539, 48 h, read-out: GI; procedure, shortened: as §2
[8] = tested on: SF-268; assay: Growth inhibition of human SF268 cells at 10 uM after 48 hrs; conditions: SF-268, 48 h, read-out: GI; procedure, shortened: as §2
[9] = tested on: SF-295; assay: Growth inhibition of human SF295 cells at 10 uM after 48 hrs; conditions: SF-295, 48 h, read-out: GI; procedure, shortened: as §2
[10] = tested on: NCI-H322M; assay: Growth inhibition of human NCI-H322M cells at 10 uM after 48 hrs; conditions: read-out: GI; procedure, shortened: as §1
[11] = tested on: NCI-H23; assay: Growth inhibition of human NCI-H23 cells at 10 uM after 48 hrs; conditions: NCI-H23, 48 h, read-out: GI; procedure, shortened: as §1
[12] = tested on: NCI-H226; assay: Growth inhibition of human NCI-H226 cells at 10 uM after 48 hrs; conditions: NCI-H226, 48 h, read-out: GI; procedure, shortened: as §1
[13] = tested on: HOP-62; assay: Growth inhibition of human HOP62 cells at 10 uM after 48 hrs; conditions: HOP-62, 48 h, read-out: GI; procedure, shortened: as §1
[14] = Growth inhibition of human EKVX cells at 10 uM after 48 hrs; conditions: read-out: GI; procedure, shortened: as §1
[15] = tested on: A549; assay: Growth inhibition of human A549 cells at 10 uM after 48 hrs; conditions: A549, 48 h, read-out: GI; procedure, shortened: as §1
[16] = tested on: SR; assay: Growth inhibition of human SR cells at 10 uM after 48 hrs; conditions: read-out: GI; procedure, shortened: as §2
[17] = tested on: K562; assay: Growth inhibition of human K562 cells at 10 uM after 48 hrs; conditions: K562, 48 h, read-out: GI; procedure, shortened: as §1
[18] = tested on: HL-60(TB); assay: Growth inhibition of human HL-60(TB) cells at 10 uM after 48 hrs; conditions: HL-60, 48 h, read-out: GI
Procedure, shortened: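 NCI 60-cell-line human tumour panel covering nine subpanels (leukaemia, non-small cell lung, colon, CNS, melanoma, ovarian, renal, prostate, breast), run at the NCI facility. Primary screen tested a single dose of each compound. Read-out was percent growth of treated cells versus untreated cells, reported from the mean graph as percentage growth inhibition.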

[19] = Cytotoxicity against human prostate cancer cells at 10 uM after 48 hrs; conditions: Cancer cell lines
[20] = Cytotoxicity against human renal cancer cells at 10 uM after 48 hrs; conditions: Cancer cell lines
[21] = Cytotoxicity against human CNS cancer cells at 10 uM after 48 hrs; conditions: Cancer cell lines
[22] = Cytotoxicity against human colon cancer cells at 10 uM after 48 hrs; conditions: Cancer cell lines; procedure, shortened: as §1
[23] = Cytotoxicity against human non-small cell lung cancer cells at 10 uM after 48 hrs; conditions: Cancer cell lines; procedure, shortened: as §1
[24] = tested on: T47D; assay: Growth inhibition of human T47D cells at 10 uM after 48 hrs; conditions: read-out: GI; procedure, shortened: as §2
[25] = Growth inhibition of human Hs 578T cells at 10 uM after 48 hrs; conditions: read-out: GI; procedure, shortened: as §1
[26] = tested on: MCF7; assay: Growth inhibition of human MCF7 cells at 10 uM after 48 hrs; conditions: MCF7, 48 h, read-out: GI; procedure, shortened: as §1
[27] = tested on: MDA-MB-231; assay: Growth inhibition of human MDA-MB-231 cells at 10 uM after 48 hrs; conditions: MDA-MB-231, 48 h, read-out: GI; procedure, shortened: as §1
[28] = tested on: DU-145; assay: Growth inhibition of human DU145 cells at 10 uM after 48 hrs; conditions: DU-145, 48 h, read-out: GI; procedure, shortened: as §1
[29] = tested on: PC-3; assay: Growth inhibition of human PC3 cells at 10 uM after 48 hrs; conditions: PC-3, 48 h, read-out: GI; procedure, shortened: as §1
[30] = tested on: TK-10; assay: Growth inhibition of human TK10 cells at 10 uM after 48 hrs; conditions: TK-10, 48 h, read-out: GI; procedure, shortened: as §2
[31] = Growth inhibition of human UO31 cells at 10 uM after 48 hrs; conditions: UO-31, 48 h, read-out: GI; procedure, shortened: as §2
[32] = tested on: SN12C; assay: Growth inhibition of human SN12C cells at 10 uM after 48 hrs; conditions: read-out: GI; procedure, shortened: as §2
[33] = Growth inhibition of human RXF393 cells at 10 uM after 48 hrs; conditions: RXF 393, 48 h, read-out: GI; procedure, shortened: as §1
[34] = tested on: ACHN; assay: Growth inhibition of human ACHN cells at 10 uM after 48 hrs; conditions: read-out: GI; procedure, shortened: as §1
[35] = tested on: A498; assay: Growth inhibition of human A498 cells at 10 uM after 48 hrs; conditions: A498, 48 h, read-out: GI; procedure, shortened: as §1
[36] = tested on: SK-OV-3; assay: Growth inhibition of human SKOV3 cells at 10 uM after 48 hrs; conditions: SK-OV-3, 48 h, read-out: GI; procedure, shortened: as §2
[37] = Growth inhibition of human NCI-ADR-RES cells at 10 uM after 48 hrs; conditions: read-out: GI; procedure, shortened: as §1
[38] = Growth inhibition of human OVCAR5 cells at 10 uM after 48 hrs; conditions: OVCAR-5, 48 h, read-out: GI; procedure, shortened: as §1
[39] = tested on: OVCAR-3; assay: Growth inhibition of human OVCAR3 cells at 10 uM after 48 hrs; conditions: OVCAR-3, 48 h, read-out: GI; procedure, shortened: as §1
[40] = Growth inhibition of human OVCAR4 cells at 10 uM after 48 hrs; conditions: OVCAR-4, 48 h, read-out: GI; procedure, shortened: as §1
[41] = tested on: SK-MEL-5; assay: Growth inhibition of human SK-MEL-5 cells at 10 uM after 48 hrs; conditions: SK-MEL-5, 48 h, read-out: GI; procedure, shortened: as §2
[42] = tested on: SK-MEL-28; assay: Growth inhibition of human SK-MEL-28 cells at 10 uM after 48 hrs; conditions: SK-MEL-28, 48 h, read-out: GI; procedure, shortened: as §2
[43] = read-out: LC50 (the source's name)

## COc1ccc(/C=C2\CCCc3c2nc(N)nc3-c2ccc(OC)c(OC)c2)cc1OC
[1]
  inhibition of growth at 10 µM: 42.7%
[2]
  inhibition of growth at 10 µM: 47.5%
[3]
  inhibition of growth at 10 µM: 87.1%
[4]
  inhibition of growth at 10 µM: 62.2%
[5]
  inhibition of growth at 10 µM: 36.1%
[6]
  inhibition of growth at 10 µM: < 30%
[7]
  inhibition of growth at 10 µM: < 30%
[8]
  inhibition of growth at 10 µM: 36.2%
[9]
  inhibition of growth at 10 µM: < 30%
[10]
  inhibition of growth at 10 µM: < 30%
[11]
  inhibition of growth at 10 µM: 50.7%
[12]
  inhibition of growth at 10 µM: 65.9%
[13]
  inhibition of growth at 10 µM: 43%
[14]
  inhibition of growth at 10 µM: < 30%
[15]
  inhibition of growth at 10 µM: 41.2%
[16]
  inhibition of growth at 10 µM: 71.9%
[17]
  inhibition of growth at 10 µM: 44%
[18]
  inhibition of growth at 10 µM: 57.7%
[19]
  GI50: 5.1 µM
  LC50: > 100 µM
  TGI: > 100 µM
[20]
  CC50: 93.6 µM
  GI50: 7.8 µM
  TGI: 66.7 µM
[21]
  GI50: 26.7 µM
  TGI: 85.7 µM
[21]; [43]
  CC50: > 100 µM
[22]
  GI50: 17.4 µM
  TGI: 75.8 µM
[22]; [43]
  CC50: 89.8 µM
[23]
  GI50: 22.1 µM
  TGI: 71.1 µM
[23]; [43]
  CC50: 94.3 µM
[24]
  inhibition of growth at 10 µM: < 30%
[25]
  inhibition of growth at 10 µM: < 30%
[26]
  inhibition of growth at 10 µM: 72.4%
[27]
  inhibition of growth at 10 µM: < 30%
[28]
  inhibition of growth at 10 µM: < 30%
[29]
  inhibition of growth at 10 µM: 38.5%
[30]
  inhibition of growth at 10 µM: < 30%
[31]
  inhibition of growth at 10 µM: 37.1%
[32]
  inhibition of growth at 10 µM: 42.6%
[33]
  inhibition of growth at 10 µM: 79.1%
[34]
  inhibition of growth at 10 µM: 72.7%
[35]
  inhibition of growth at 10 µM: < 30%
[36]
  inhibition of growth at 10 µM: 55.9%
[37]
  inhibition of growth at 10 µM: 74.9%
[38]
  inhibition of growth at 10 µM: < 30%
[39]
  inhibition of growth at 10 µM: 89.2%
[40]
  inhibition of growth at 10 µM: 46.7%
[41]
  inhibition of growth at 10 µM: 60.3%
[42]
  inhibition of growth at 10 µM: 34.7%

## COc1ccc(/C=C2\CCCc3c2nc(C)nc3-c2ccc(OC)cc2)cc1
[1]
  inhibition of growth at 10 µM: < 30%
[2]
  inhibition of growth at 10 µM: < 30%
[3]
  inhibition of growth at 10 µM: < 30%
[4]
  inhibition of growth at 10 µM: < 30%
[5]
  inhibition of growth at 10 µM: < 30%
[6]
  inhibition of growth at 10 µM: < 30%
[7]
  inhibition of growth at 10 µM: < 30%
[8]
  inhibition of growth at 10 µM: < 30%
[9]
  inhibition of growth at 10 µM: < 30%
[10]
  inhibition of growth at 10 µM: < 30%
[11]
  inhibition of growth at 10 µM: < 30%
[12]
  inhibition of growth at 10 µM: < 30%
[13]
  inhibition of growth at 10 µM: < 30%
[14]
  inhibition of growth at 10 µM: < 30%
[15]
  inhibition of growth at 10 µM: < 30%
[16]
  inhibition of growth at 10 µM: < 30%
[17]
  inhibition of growth at 10 µM: < 30%
[18]
  inhibition of growth at 10 µM: < 30%
[24]
  inhibition of growth at 10 µM: < 30%
[25]
  inhibition of growth at 10 µM: < 30%
[26]
  inhibition of growth at 10 µM: < 30%
[27]
  inhibition of growth at 10 µM: < 30%
[28]
  inhibition of growth at 10 µM: < 30%
[29]
  inhibition of growth at 10 µM: < 30%
[30]
  inhibition of growth at 10 µM: < 30%
[31]
  inhibition of growth at 10 µM: < 30%
[32]
  inhibition of growth at 10 µM: < 30%
[33]
  inhibition of growth at 10 µM: < 30%
[34]
  inhibition of growth at 10 µM: < 30%
[35]
  inhibition of growth at 10 µM: < 30%
[36]
  inhibition of growth at 10 µM: < 30%
[37]
  inhibition of growth at 10 µM: < 30%
[38]
  inhibition of growth at 10 µM: < 30%
[39]
  inhibition of growth at 10 µM: < 30%
[40]
  inhibition of growth at 10 µM: < 30%
[41]
  inhibition of growth at 10 µM: < 30%
[42]
  inhibition of growth at 10 µM: < 30%
